Assay results from different studies.
Compare with care: the assays were run in different laboratories.
Target: Sodium-dependent noradrenaline transporter (SLC6A2, Homo sapiens, UniProt P23975)

Compound	test	test system	conditions	inhibition [%]
CCN(Cc1ccccc1C(F)(F)F)C(=O)C1CCN(S(=O)(=O)c2ccc3[nH]ncc3c2)CC1	ligand displacement, radioligand	–	10 µM	20
O=C1N=C(N2CCCCN2)S/C1=C\c1ccc(F)cc1O	ligand displacement, radioligand	–	10 µM	< 10
Clc1ccc(C(c2ccc(Cl)cc2)c2nnnn2CCCN2CCC(CCCc3ccccc3)CC2)cc1	transporter uptake, inhibitor	HEK293	1 µM	10.8
O[C@@H]1[C@H](O)[C@@H]2C[C@@H]2[C@H]1n1cnc2c(NCc3cccc(Cl)c3)nc(C#Cc3ccc(F)c(F)c3)nc21	ligand displacement, radioligand	–	10 µM	51
CN1CCN(CCCOc2ccc(=O)n(-c3ccc(Cl)c(Cl)c3)n2)CC1	ligand displacement	–	1 µM	14.4
O=C(c1ccc(Cl)cc1)N(Cc1ccccc1)C1CCCCC1	cell-free assay	–	10 µM	14.9
O=C(Nc1ccc(S(=O)(=O)N2CCC(Cl)CC2)cc1)c1ccc([N+](=O)[O-])o1	ligand displacement, radioligand	–	10 µM	28
CCCNc1nc2ccccc2n1Cc1ccc(Cl)cc1	ligand displacement	–	10 µM	21.9
c1ccc(C2CCN(CCCCn3nnnc3C(c3ccccc3)c3ccccc3)CC2)cc1	transporter uptake, inhibitor	HEK293	1 µM	66.3
Ic1cccc2cnccc12	ligand displacement, radioligand	–	10 µM	44
Clc1ccc(C(c2ccc(Cl)cc2)c2nnnn2CCCN2CCC(Cc3ccccc3)CC2)cc1	transporter uptake, inhibitor	HEK293	1 µM	8.36
O[C@@H]1[C@H](O)[C@@H]2C[C@@H]2[C@H]1n1cnc2c(NCc3cccc(Cl)c3)ncnc21	ligand displacement, radioligand	–	10 µM	35
